# Measured values from PMC7396962 (Xenobiotica; the fate of foreign compounds in biological …, 2020).
# Assays:
# BCRP = target: T1, BCRP (Homo sapiens, UniProt Q9UNQ0); experiment: Glucuronide excretion in HeLa1A1 cells with DIPY; assay type: cell-based; details: CA 10 μM, DIPY 5 or 20 μM
# T1 sequence (Q9UNQ0 1-655): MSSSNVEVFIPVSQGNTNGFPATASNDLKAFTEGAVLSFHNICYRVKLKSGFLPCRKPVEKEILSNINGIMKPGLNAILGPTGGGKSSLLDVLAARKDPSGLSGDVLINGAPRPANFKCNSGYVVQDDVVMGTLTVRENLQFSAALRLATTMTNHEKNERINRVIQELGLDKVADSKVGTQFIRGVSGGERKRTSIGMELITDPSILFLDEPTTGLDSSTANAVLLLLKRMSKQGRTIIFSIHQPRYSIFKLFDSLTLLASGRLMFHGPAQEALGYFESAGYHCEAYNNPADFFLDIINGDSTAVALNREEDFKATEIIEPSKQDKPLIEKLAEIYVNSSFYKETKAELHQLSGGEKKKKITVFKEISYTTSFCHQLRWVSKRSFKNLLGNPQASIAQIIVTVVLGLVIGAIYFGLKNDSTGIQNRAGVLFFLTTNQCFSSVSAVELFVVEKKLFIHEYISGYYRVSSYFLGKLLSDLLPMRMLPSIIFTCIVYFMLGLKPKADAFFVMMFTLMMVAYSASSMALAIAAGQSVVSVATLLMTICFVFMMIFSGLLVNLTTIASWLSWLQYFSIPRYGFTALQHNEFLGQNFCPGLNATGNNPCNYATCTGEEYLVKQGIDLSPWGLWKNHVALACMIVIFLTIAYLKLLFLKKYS
# How it was run: (§1)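 HeLa cells overexpressing UGT1A1 grown in DMEM/10% FBS, seeded 2 × 10^5 cells/well and used near 90% confluence after HBSS washes. Exposed at 37 °C to test compound 10 μM in HBSS with inhibitor 5 or 20 μM or vehicle. Medium sampled at 0.5, 1, 1.5 and 2 h; cells lysed at 2 h in 50% methanol. Excretion rate, CLapp (ER/intracellular concentration) and fmet calculated; triplicate.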
# MRPs = experiment: Glucuronide excretion in HeLa1A1 cells with MK571; assay type: cell-based; details: CA 10 μM, MK571 5 or 20 μM
# How it was run: as §1
CA-O-glucuronide excretion (BCRP),fmet values (BCRP),intracellular amounts of glucuronide levels (BCRP),SMILES,fmet value (MRPs),intracellular accumulation of glucuronide (MRPs)
moderate decrease,significant decrease,statistical increase,"OCCN(CCO)c1nc(N2CCCCC2)c2nc(N(CCO)CCO)nc(N3CCCCC3)c2n1 [DIPY, dipyridamole]",–,–
–,–,–,CN(C)C(=O)CCSC(SCCC(=O)O)c1cccc(/C=C/c2ccc3ccc(Cl)cc3n2)c1 (centres unmarked) [MK571],significant reduction,elevated
